OXTR potentiate – potentiators of human oxytocin receptor; P30559; CHO-OTR cells, Fluo-8 calcium fluorescence, potentiator mode; 0% = oxytocin EC15, 100% = EC100; activation, % at 3 µM; 0.061% of 320,000 active; AID 2445;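 active means activation above that plate's cutoff, the mean activation of tested compounds plus 3 SD, cut at about 6.6% in these data, passing the limit was not always enough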
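Dosing: Single dose, 3.0 µM nominal final compound concentration | Material: Human OTR in CHO cells | Technique: Kinetic Fluo-8 calcium fluorescence | Benchmarks: EC15 oxytocin alone as 0%, 75 nM oxytocin as 100% | Probe or stimulus: Oxytocin at about EC15, sub-maximal agonist stimulus | Incubation: Compound 6 min at room temperature before oxytocin, 100 s read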
OXTR ag – human OXTR agonism; CHO-OTR cells, Fluo-8 calcium fluorescence; normalized: DMSO 0%, oxytocin 100%; activation, % at 3 µM; 0.32% of 320,000 active; AID 2435;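 active means activation above the mean of all tested compounds plus 3 SD, cutoff set per screening run, cut at about 20% in these data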;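 further: peak over basal fluorescence ratio from a 100 s FLIPR kinetic read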
V1aR counter – activates human V1a receptor in oxytocin agonist counter-screen; P37288; CHO-V1R cells, Fluo-8 calcium fluorescence, agonist mode; 0% DMSO, 100% 3 nM vasopressin; activation, % at 3 µM; 0.25% of 320,000 active; AID 2797;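 active means activation above the mean activation of all tested compounds plus 3 SD, per screening run, cut at about 20% in these data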;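 further: signal is peak over basal fluorescence ratio across a 100 second FLIPR read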
Target sequence (P37288 whole entry, looked up): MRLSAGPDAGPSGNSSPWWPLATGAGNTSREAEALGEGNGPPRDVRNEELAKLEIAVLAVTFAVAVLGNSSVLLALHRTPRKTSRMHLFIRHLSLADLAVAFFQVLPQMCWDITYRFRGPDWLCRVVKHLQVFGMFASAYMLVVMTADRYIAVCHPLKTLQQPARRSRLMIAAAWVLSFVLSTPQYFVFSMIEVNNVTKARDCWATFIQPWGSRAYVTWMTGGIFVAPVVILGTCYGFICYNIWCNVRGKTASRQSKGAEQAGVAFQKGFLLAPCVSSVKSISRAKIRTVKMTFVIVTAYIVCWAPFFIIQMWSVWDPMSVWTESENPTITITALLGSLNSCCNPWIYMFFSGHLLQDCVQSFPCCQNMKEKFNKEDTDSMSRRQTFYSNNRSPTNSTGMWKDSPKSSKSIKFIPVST
CHO parental Ca – counter-screen: ATP calcium response change in parental CHO cells; parental CHO-K1, ATP-induced calcium, Fluo-8 fluorescence; inhibition, % at 5.6 µM; 0.63% of 330,000 active; AID 463079;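 active means inhibition above that plate's mean sample inhibition plus 3 SD, cut at about 26% in these data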
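Assay system: untransfected parental CHO cell line. Also added: ATP agonist challenge. Dosing: one dose, 5.6 µM nominal. Measured by: Fluo-8 fluorescence. Read-out: % inhibition. Benchmarks: ATP wells versus no-ATP DMSO wells. Repeats: no replicates.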
OX1R antag-1 – blocks the human orexin 1 receptor. 1.8% of 330,000 active. AID 485270. inhibition, % at 6.6 µM. OX1R-expressing cells, FRET antagonist read-out. O43613; in the data active means inhibition mostly above about 38%, no sharp cut-off; inactive means mostly below about 40%
OX1R antag-2 – blocks the human orexin 1 receptor; CHO/OX1R cells, Fluo-8 calcium fluorescence, orexin A; inhibition, % at 5 µM; 0.43% of 330,000 active;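 active means inhibition above its plate's threshold, mean inhibition of all tested compounds on the plate plus 3 SD, cut at about 37% in these data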
OX1R Fluo8 conf – confirmation of human orexin 1 receptor antagonists. shares compounds with OX1R antag-2. CHO/OX1R cells, orexin A calcium Fluo-8 fluorescence. inhibition, % at 5 µM. 38% of 1,100 active. AID 492963; in the data active means inhibition above about 29%
CHO Ca counter – signal in parental CHO cells, OX1R antagonist counter-screen; shares compounds with OX1R antag-2; parental CHO-K1, ATP-induced calcium, Fluo-8 fluorescence; inhibition, % at 5.6 µM; 9.3% of 1,100 active; AID 492965;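 active means inhibition above a per-plate limit, the mean inhibition of that plate's test compounds plus 3 SD, cut at about 25% in these data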
A number is an active result. An excerpt weighted towards active compounds, which were near 2.6% of everything screened.

CCCOc1ccc(C(=O)Nc2cccnc2)cc1 was read as OXTR potentiate inactive, OXTR ag inactive, V1aR counter inactive, CHO parental Ca inactive, OX1R antag-1 inactive and OX1R antag-2 inactive.
Screening CCc1c(C)sc(NC(=S)Nc2nc(C)cc(C)n2)c1C(=O)OC returned OXTR potentiate inactive, OXTR ag inactive, V1aR counter inactive, CHO parental Ca inactive, OX1R antag-1 inactive, OX1R antag-2 inactive, OX1R Fluo8 conf 44.6 and CHO Ca counter inactive.
COc1ccccc1NC(=O)Cn1nnc(-c2ccccc2NS(=O)(=O)c2ccccc2)n1 was read as OXTR potentiate inactive, OXTR ag inactive, V1aR counter inactive, CHO parental Ca inactive, OX1R antag-1 inactive and OX1R antag-2 inactive.
`CSc1ncccc1C(=O)NCc1nnc2ccccn12` gave OXTR potentiate inactive, OXTR ag inactive, V1aR counter inactive, CHO parental Ca inactive, OX1R antag-1 inactive and OX1R antag-2 inactive.
`COc1cccc(-c2csc(/C(C#N)=C/Nc3cc4oc5ccccc5c4cc3OC)n2)c1` gave OXTR potentiate inactive, OXTR ag inactive, V1aR counter inactive, CHO parental Ca inactive, OX1R antag-1 inactive and OX1R antag-2 inactive.
Screening COCCNC(=O)[C@H]1N2C(=O)c3ccccc3C2SC1(C)C (stereo not given in full) returned OXTR potentiate inactive, OXTR ag inactive, V1aR counter inactive, CHO parental Ca inactive, OX1R antag-1 inactive and OX1R antag-2 inactive.
Screening O=C1NC(=S)S/C1=C1\Sc2ccccc2N1CCCS(=O)(=O)O returned OXTR potentiate inactive, OXTR ag inactive, V1aR counter inactive, CHO parental Ca inactive, OX1R antag-1 inactive and OX1R antag-2 inactive.
For CCCCOC(=O)c1ccc(NC(=O)c2cc(Cl)ccc2OC)cc1 the results were OXTR potentiate inactive, OXTR ag inactive, V1aR counter inactive, CHO parental Ca inactive, OX1R antag-1 inactive, OX1R antag-2 inactive, OX1R Fluo8 conf 29 and CHO Ca counter inactive.
For COc1ccc(NC(=O)c2ccc(NC(=O)COC(=O)c3cnc(C)cn3)cc2)cc1 the results were OXTR potentiate inactive, OXTR ag inactive, V1aR counter inactive, CHO parental Ca inactive, OX1R antag-1 inactive, OX1R antag-2 inactive, OX1R Fluo8 conf inactive and CHO Ca counter inactive.
For COc1ccc(C(C)=O)cc1COC(=O)Cc1cc(OC)c(OC)c(OC)c1 the results were OXTR potentiate inactive, OXTR ag inactive, V1aR counter inactive, CHO parental Ca inactive, OX1R antag-1 inactive and OX1R antag-2 inactive.
Cc1[nH]c2ccccc2c1/C=N/NC(=O)c1ccccc1 was read as OXTR potentiate inactive, OXTR ag inactive, V1aR counter inactive, CHO parental Ca inactive, OX1R antag-1 inactive and OX1R antag-2 inactive.
CN1CCN(NC(=O)c2ccc(F)cc2)CC1 was read as OXTR potentiate inactive, OXTR ag inactive, V1aR counter inactive, CHO parental Ca inactive, OX1R antag-1 inactive and OX1R antag-2 inactive.
Screening O=C(Nc1cccc2c1CCCC2)c1ccco1 returned OXTR potentiate inactive, OXTR ag inactive, V1aR counter inactive, CHO parental Ca inactive, OX1R antag-1 inactive and OX1R antag-2 inactive.
For CCn1c(=O)c(=O)n(CC)c2cc(S(=O)(=O)Nc3cc(C)ccc3C)ccc21 the results were OXTR potentiate inactive, OXTR ag inactive, V1aR counter inactive, CHO parental Ca inactive, OX1R antag-1 inactive and OX1R antag-2 inactive.
O=c1[nH]nc(Cc2ccc(-c3ccccc3Cl)o2)c2ccccc12 was read as OXTR potentiate inactive, OXTR ag inactive, V1aR counter inactive, CHO parental Ca inactive, OX1R antag-1 inactive, OX1R antag-2 47, OX1R Fluo8 conf inactive and CHO Ca counter inactive.
`COc1ccc(-c2cn3c(C)c(C(=O)Nc4cccc(NC(C)=O)c4)sc3n2)cc1` gave OXTR potentiate inactive, OXTR ag inactive, V1aR counter inactive, CHO parental Ca inactive, OX1R antag-1 inactive, OX1R antag-2 inactive, OX1R Fluo8 conf inactive and CHO Ca counter inactive.
For CC(C)Oc1ccc(S(=O)(=O)N2CCOCC2)cc1NC(=O)C1COc2ccccc2O1 (stereo not given) the results were OXTR potentiate inactive, OXTR ag inactive, V1aR counter inactive, CHO parental Ca inactive, OX1R antag-1 inactive and OX1R antag-2 inactive.
Screening N#Cc1ccccc1OCC(=O)N(Cc1nnc(-c2ccccc2Cl)o1)C1CC1 returned OXTR potentiate inactive, OXTR ag inactive, V1aR counter inactive, CHO parental Ca inactive, OX1R antag-1 inactive and OX1R antag-2 inactive.
For CCNC(=O)Nc1cc(S(=O)(=O)Nc2ccc(OC)cc2)ccc1N1CCOCC1 the results were OXTR potentiate inactive, OXTR ag inactive, V1aR counter inactive, CHO parental Ca inactive, OX1R antag-1 inactive, OX1R antag-2 41, OX1R Fluo8 conf 36 and CHO Ca counter 75.
`[O-][n+]1onc2c1CCc1nnccc1-2` gave OXTR potentiate inactive, OXTR ag inactive, V1aR counter inactive, CHO parental Ca inactive, OX1R antag-1 inactive and OX1R antag-2 inactive.
O=C(O)c1ccc(N2C(=O)CC(SC(=NCc3ccc4c(c3)OCO4)Nc3ccc(F)cc3)C2=O)cc1 (stereo not given) was read as OXTR potentiate inactive, OXTR ag inactive, V1aR counter inactive, CHO parental Ca inactive, OX1R antag-1 inactive, OX1R antag-2 inactive, OX1R Fluo8 conf 31 and CHO Ca counter inactive.
Screening CCOC(=O)c1sc(N)nc1C(C)(C)C returned OXTR potentiate inactive, OXTR ag inactive, V1aR counter inactive, CHO parental Ca inactive, OX1R antag-1 inactive, OX1R antag-2 inactive, OX1R Fluo8 conf inactive and CHO Ca counter inactive.
Screening CCCCCCCn1c2c(c(=N)c3ccccc31)CCC2 returned OXTR potentiate inactive, OXTR ag inactive, V1aR counter inactive, CHO parental Ca inactive, OX1R antag-1 inactive, OX1R antag-2 inactive, OX1R Fluo8 conf inactive and CHO Ca counter 38.
For COc1ccc(C(=O)Oc2c(C)occc2=O)cc1OC the results were OXTR potentiate inactive, OXTR ag inactive, V1aR counter inactive, CHO parental Ca inactive, OX1R antag-1 inactive and OX1R antag-2 inactive.
